Data set [1] deals with T1, Transient receptor potential cation channel subfamily V member 1 (Homo sapiens, UniProt Q8NER1). Nature of the data set: Antagonist activity at TRPV1 (unknown origin) expressed in human SH-SY5Y cells assessed as inhibition of capsaicin-induced calcium increase after 25 mins by Fluo-4 NW dye-based fluorescence assay. The data set is classed as cell-based.
For data set [2], the target named is T1, Transient receptor potential cation channel subfamily V member 1. Put plainly: Antagonist activity at TRPV1 (unknown origin) expressed in human SH-SY5Y cells assessed as inhibition of capsaicin-induced calcium influx at 1 uM after 25 mins by Fluo-4 NW dye-based fluorescence assay relative to capsaicin. The data set is classed as cell-based.
Data set [3] in a line: Drug metabolism in human HaCaT cells assessed as residual substrate levels at 25 uM up to 240 mins by HPLC-UV analysis. The data set is classed as ADME, cell-based. The conditions noted are these: read-out: Stability.
The nature of data set [4]: Drug metabolism in human plasma assessed as residual substrate levels at 100 uM up to 20 mins by HPLC-UV analysis. The data set is classed as ADME, cell-free. Particulars: read-out: Stability.
The nature of data set [5]: Drug metabolism in human liver S9 fraction assessed as residual substrate levels at 50 uM up to 60 mins by HPLC-UV analysis. The data set is classed as ADME, subcellular. Particulars: read-out: Stability.
Data set [6] can be described thus: Drug metabolism in human keratinocytes assessed as residual substrate levels at 50 uM up to 120 mins by HPLC-UV analysis. The data set is classed as ADME, cell-based, Keratinocyte. Particulars: read-out: Stability.
A short description of data set [7]: Drug metabolism in human fibroblast cells assessed as residual substrate levels at 50 uM up to 120 mins by HPLC-UV analysis. The data set is classed as ADME, cell-based. Particulars: read-out: Stability.
The target of data set [8] is T2, Liver carboxylesterase 1 (Homo sapiens, UniProt P23141).
T2 sequence (P23141 whole entry): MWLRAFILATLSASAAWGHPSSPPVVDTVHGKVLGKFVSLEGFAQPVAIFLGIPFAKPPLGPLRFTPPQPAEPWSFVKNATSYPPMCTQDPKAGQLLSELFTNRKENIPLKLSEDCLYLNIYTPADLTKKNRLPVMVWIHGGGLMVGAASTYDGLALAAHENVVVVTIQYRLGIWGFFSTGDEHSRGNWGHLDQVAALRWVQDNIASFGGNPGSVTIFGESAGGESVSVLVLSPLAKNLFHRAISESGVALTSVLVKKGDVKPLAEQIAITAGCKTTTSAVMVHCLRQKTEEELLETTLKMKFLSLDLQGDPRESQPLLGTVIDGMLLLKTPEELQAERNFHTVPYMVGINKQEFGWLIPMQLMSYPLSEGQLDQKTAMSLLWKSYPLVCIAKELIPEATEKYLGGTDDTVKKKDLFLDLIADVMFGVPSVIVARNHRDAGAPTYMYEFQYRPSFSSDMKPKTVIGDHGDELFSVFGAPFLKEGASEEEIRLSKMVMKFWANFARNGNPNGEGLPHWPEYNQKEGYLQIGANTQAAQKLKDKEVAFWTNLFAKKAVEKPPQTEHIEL
Nature of the data set: Drug metabolism assessed as recombinant human CE1-mediated compound hydrolysis by measuring rate constant at 50 uM up to 60 mins by LC-UV analysis. The data set is classed as ADME. Particulars: 1 h.

Data set [9] addresses T3, Cocaine esterase (Homo sapiens, UniProt O00748).
T3 sequence (O00748 whole entry): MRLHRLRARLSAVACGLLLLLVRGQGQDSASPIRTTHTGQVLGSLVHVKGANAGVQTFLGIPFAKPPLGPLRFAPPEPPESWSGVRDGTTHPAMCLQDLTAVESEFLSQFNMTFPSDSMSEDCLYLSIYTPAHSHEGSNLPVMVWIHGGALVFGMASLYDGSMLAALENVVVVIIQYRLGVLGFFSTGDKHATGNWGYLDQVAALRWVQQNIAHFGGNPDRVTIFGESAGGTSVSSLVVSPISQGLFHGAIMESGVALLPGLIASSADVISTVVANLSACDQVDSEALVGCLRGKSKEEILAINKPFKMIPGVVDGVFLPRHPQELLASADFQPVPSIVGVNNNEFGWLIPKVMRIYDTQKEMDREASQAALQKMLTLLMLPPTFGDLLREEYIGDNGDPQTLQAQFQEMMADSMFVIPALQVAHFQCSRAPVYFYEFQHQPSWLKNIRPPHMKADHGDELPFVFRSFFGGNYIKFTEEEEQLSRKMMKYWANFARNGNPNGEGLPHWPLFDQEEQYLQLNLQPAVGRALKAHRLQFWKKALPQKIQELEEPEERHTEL
Put plainly: Drug metabolism assessed as recombinant human CE2-mediated compound hydrolysis by measuring rate constant at 50 uM up to 60 mins by LC-UV analysis. The data set is classed as ADME. Particulars: 1 h.

Data set [10] concerns the target T4, Liver carboxylesterase 1 (CE1) (Homo sapiens, UniProt P23141).
T4 sequence (P23141 whole entry): T2 sequence (P23141 whole entry)
Put plainly: Drug metabolism assessed as recombinant human CE1-mediated compound hydrolysis by measuring compound half life at 50 uM up to 60 mins by LC-UV analysis. The data set is classed as ADME.

Data set [11] addresses T5, Cocaine esterase (CE2) (Homo sapiens, UniProt O00748).
T5 sequence (O00748 whole entry): T3 sequence (O00748 whole entry)
Nature of the data set: Drug metabolism assessed as recombinant human CE2-mediated compound hydrolysis by measuring compound half life at 50 uM up to 60 mins by LC-UV analysis. The data set is classed as ADME.

For data set [12], the target named is T4, Liver carboxylesterase 1 (CE1). Put plainly: Drug metabolism assessed as recombinant human CE1-mediated compound hydrolysis by measuring compound intrinsic clearance at 50 uM up to 60 mins by LC-UV analysis. The data set is classed as ADME.
The nature of data set [13]: Drug metabolism in human liver microsomes assessed as glucuronide metabolite formation at 50 uM in presence of UDPGA after 60 mins by LC-ESI-MS analysis. The data set is classed as ADME, microsome. The conditions noted are these: 1 h.
The nature of data set [14]: Drug metabolism in human liver microsomes assessed as sulfate conjugate formation at 50 uM in presence of UDPGA after 60 mins by LC-ESI-MS analysis. Particulars: 1 h. The data set is classed as ADME, microsome.
Data set [15] is described as follows: Drug metabolism in human liver cytosol assessed as glucuronide metabolite formation at 50 uM in presence of UDPGA after 60 mins by LC-ESI-MS analysis. The conditions noted are these: 1 h. The data set is classed as ADME, subcellular.
Data set [16] can be described thus: Drug metabolism in human liver cytosol assessed as sulfate conjugate formation at 50 uM in presence of UDPGA after 60 mins by LC-ESI-MS analysis. The data set is classed as ADME, subcellular. The conditions noted are these: 1 h.
The test system of a further data set is Mus musculus. Nature of the data set: Toxicity in C57BL/6 mouse assessed as change in body temperature at 3 mg/kg, iv after 120 mins. The data set is classed as organism-based. The conditions noted are these: in vivo, 2 h.
Data set [17] has as its target T1, Transient receptor potential cation channel subfamily V member 1. Put plainly: Agonist activity at TRPV1 (unknown origin) expressed in human SH-SY5Y cells assessed as increase in calcium influx after 25 mins by Fluo-4 NW dye-based fluorescence assay. The data set is classed as cell-based.
Data set [18] has the same target. Nature of the data set: Agonist activity at TRPV1 (unknown origin) expressed in human SH-SY5Y cells assessed as increase in calcium influx at 1 uM after 25 mins by Fluo-4 NW dye-based fluorescence assay relative to capsaicin.
Data set [19] concerns the target T2, Liver carboxylesterase 1. Put plainly: Drug metabolism assessed as recombinant human CE1-mediated compound hydrolysis by measuring rate constant at 50 uM up to 30 mins by LC-UV analysis. The data set is classed as ADME. Particulars: 0.5 h. The essentials:
(§1)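 Recombinant human carboxylesterase isoforms 1 and 2 were each incubated with the test ester. Hydrolysis was followed by HPLC-UV, tracking the disappearance of the substrate over incubation time relative to the initial amount. Chromatograms were also checked for peaks of the expected hydrolysis metabolites.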

Data set [20] deals with T3, Cocaine esterase. Put plainly: Drug metabolism assessed as recombinant human CE2-mediated compound hydrolysis by measuring rate constant at 50 uM up to 30 mins by LC-UV analysis. The data set is classed as ADME. The conditions noted are these: 0.5 h. The gist of the method:
as §1

For data set [21], the target named is T4, Liver carboxylesterase 1 (CE1). Put plainly: Drug metabolism assessed as recombinant human CE1-mediated compound hydrolysis by measuring compound half life at 50 uM up to 30 mins by LC-UV analysis. The data set is classed as ADME. The gist of the method: as §1
Data set [22] deals with T5, Cocaine esterase (CE2). Nature of the data set: Drug metabolism assessed as recombinant human CE2-mediated compound hydrolysis by measuring compound half life at 50 uM up to 30 mins by LC-UV analysis. The data set is classed as ADME. The essentials: as §1

We go through six compounds from ChEMBL document CHEMBL4219255, “Targeting Transient Receptor Potential Vanilloid 1 (TRPV1) Channel Softly: The Discovery of Passerini Adducts as a Topical Treatment for Inflammatory Skin Disorders” (J Med Chem, 2018).

T1 sequence (Q8NER1 whole entry): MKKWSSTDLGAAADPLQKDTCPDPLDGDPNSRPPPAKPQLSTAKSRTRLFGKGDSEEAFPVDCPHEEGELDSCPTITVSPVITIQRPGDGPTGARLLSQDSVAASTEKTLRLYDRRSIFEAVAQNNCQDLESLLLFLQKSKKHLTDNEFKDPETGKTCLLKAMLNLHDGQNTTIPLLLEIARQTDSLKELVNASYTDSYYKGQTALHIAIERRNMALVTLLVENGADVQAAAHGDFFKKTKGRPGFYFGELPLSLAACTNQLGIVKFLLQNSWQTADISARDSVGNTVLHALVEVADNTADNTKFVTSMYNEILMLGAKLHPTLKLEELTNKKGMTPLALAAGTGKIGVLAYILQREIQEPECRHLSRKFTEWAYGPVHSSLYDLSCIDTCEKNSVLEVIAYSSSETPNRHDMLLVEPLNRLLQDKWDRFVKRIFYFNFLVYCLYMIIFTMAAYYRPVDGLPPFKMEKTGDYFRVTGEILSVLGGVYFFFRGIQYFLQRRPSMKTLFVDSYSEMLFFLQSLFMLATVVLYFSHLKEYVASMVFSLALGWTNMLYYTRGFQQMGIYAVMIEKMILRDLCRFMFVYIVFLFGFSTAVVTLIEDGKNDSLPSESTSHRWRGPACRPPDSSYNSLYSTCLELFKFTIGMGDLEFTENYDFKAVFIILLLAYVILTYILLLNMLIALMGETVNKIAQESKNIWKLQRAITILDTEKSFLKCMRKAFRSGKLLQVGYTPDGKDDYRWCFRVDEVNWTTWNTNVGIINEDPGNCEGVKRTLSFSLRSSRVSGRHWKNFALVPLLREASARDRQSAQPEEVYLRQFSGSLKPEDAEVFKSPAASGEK

As for `COc1cc(CNC(=O)COC(=O)/C=C(\C)CCC=C(C)C)c(I)cc1O`, the IC50 in data set [1] was 90 nM. Besides, the inhibition in [2] was 90.1%. In [3], the remaining at 4 h, 25 µM turned out to be 99.5%. For the same compound, the remaining at 20 min, 100 µM in data set [4] came to 100%. Also, in [5], the remaining at 1 h, 50 µM amounted to 50.1%. For the same compound, the remaining at 2 h, 50 µM in [6] is 104%; in data set [7] it was 100%. For the same compound, the K on Liver carboxylesterase 1 [8] was determined as 0.0129 min⁻¹; at Cocaine esterase [9], 0.0877 min⁻¹. Further, the half-life at 50 µM is 53.8 min in [10] and 7.9 min at Cocaine esterase (CE2) [11]. Moreover, the microsomal CLint at 50 µM in data set [12] worked out at 13 µL/min/mg. The Drug metabolism result in data set [13], in data set [14], in [15] and in data set [16] was “Metabolite_Notdetected” throughout.
`CC(C)(C)c1ccc(NC(=O)N2CCN(c3ncccc3Cl)CC2)cc1`: the Activity entry in the data set with Mus musculus was “Toxic”.
In the case of `CCCCCCCC(=O)OCC(=O)NCc1cc(OC)c(O)cc1I`, in [1], the IC50 was 1340 nM. The inhibition in [2] came to 50.5%. Besides, the remaining at 4 h, 25 µM in data set [3] is 84.5%. In addition, in data set [4], the remaining at 20 min, 100 µM stood at 32.1%. Moreover, the remaining at 1 h, 50 µM in data set [5] came out at 2.9%. Also, the Drug metabolism entry in data set [13], in data set [14], in [15] and in data set [16] was “Metabolite_Notdetected” in each case.
For `CC(C)=CCC/C(C)=C/CC/C(C)=C/CC/C=C(\C)CC/C=C(\C)CCC(=O)OCC(=O)NCc1ccc(O)c(O)c1`, the EC50 in data set [17] amounted to 40 nM. The remaining at 4 h, 25 µM in data set [3] was 97.9%. Also, the remaining at 20 min, 100 µM in [4] is 105%. For the same compound, the remaining at 1 h, 50 µM in data set [5] turned out to be 70.9%. For the same compound, the remaining at 2 h, 50 µM in [6] turned out to be 70.2%; in data set [7] it was 59.6%. The K at Liver carboxylesterase 1 [8] was determined as 0.0608 min⁻¹; on Cocaine esterase [9], 0.0497 min⁻¹. For the same compound, the half-life at 50 µM in data set [10] was found to be 11.4 min; at Cocaine esterase (CE2) [11], 14 min. Further, the microsomal CLint at 50 µM in data set [12] came to 56 µL/min/mg. Also, the Drug metabolism result in data set [13], in data set [14], in [15] and in data set [16] was “Metabolite_Notdetected” in each case. In addition, in data set [18], the Activity came out at 78.4%.
For the compound `COc1cc(CNC(=O)CCCC/C=C/C(C)C)ccc1O` [CAPSAICIN], the remaining at 4 h, 25 µM in data set [3] is 99.3%. Moreover, the remaining at 20 min, 100 µM in [4] turned out to be 99%. In addition, the remaining at 1 h, 50 µM in data set [5] stood at 96%. The remaining at 2 h, 50 µM in [6] and in data set [7] was 100% throughout.
Turning to `CCCCCCCCCCCC(=O)OCC(=O)NCc1ccc(O)c(OC)c1`, the EC50 in data set [17] is 370 nM. In addition, the remaining at 4 h, 25 µM in data set [3] was 84.5%. Also, the remaining at 20 min, 100 µM in [4] is 89.6%. For the same compound, the remaining at 1 h, 50 µM in data set [5] was 0%. Moreover, the remaining at 2 h, 50 µM stood at 22.2% in data set [6] and 19.5% in [7]. The K on Liver carboxylesterase 1 [19] stood at 0.0465 min⁻¹; on Cocaine esterase [20], 0.0376 min⁻¹. The figures for the half-life at 50 µM (in data set [21]; on Cocaine esterase (CE2) [22]) were 14.9 min and 18.6 min, respectively. Further, the Drug metabolism entry in data set [13], in [14], in [15] and in [16] was “Metabolite_Notdetected” each time. In [18], the Activity turned out to be 65.1%.
